According to publication PMC4912417 (Nature chemical biology, 2016):

Tested on: larval zebrafish
Assay: Battery of 10 behavioral assays in larval zebrafish
Format: in vivo, zebrafish (Danio rerio)
Conditions: for Haloperidol-like phenotype (zebrafish motor activity heat maps): Fig. 3b, three wells per drug
How it was run: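 7 d.p.f. Ekkwill larvae, 8–10 per well in E3, held 1 h at 25 °C, then given compound (<1% DMSO; DMSO-treated control wells) for 1 h at room temperature. Ten-assay battery of red/blue/violet light and 60/70 dB sound, IR-lit video; MI by frame differencing over 10,500 time points. Seven 2-fold concentrations, 12 wells each, triplicate days; magnitude = 5th-percentile-subtracted MI averaged over time.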

Row | Compound | Haloperidol-like phenotype (zebrafish motor activity heat maps) | other results
1 | CN1CCN(CCCN2c3ccccc3Sc3ccc(Cl)cc32)CC1 [prochlorperazine] | cause haloperidol-like phenotypes | –
2 | CN1c2ccccc2C(NCCCCCCC(=O)O)c2ccc(Cl)cc2S1(=O)=O (stereo not drawn) [Tianeptine] | – | Effect on behavioral profile (phenotypic distance from control animals) (reference set, seven concentrations): failed to show an effect
3 | CSc1ccc2c(c1)N(CCC1CCCCN1C)c1ccccc1S2 (stereo not drawn) [thioridazine] | cause haloperidol-like phenotypes | –
4 | O=C(CCCN1CCC(O)(c2ccc(Cl)cc2)CC1)c1ccc(F)cc1 [Haloperidol] | – | MI magnitude (5 μM, 48 wells vs DMSO): increased MI magnitude at many points in the time series; Shape and average magnitude of the behavioral profile (lower concentrations (2.5–10 μM)): changed the shape of the behavioral profile without reducing its average magnitude; Motor activity (very high concentrations (20–80 μM)): reduced motor activity
5 | c1ccc2c(c1)Nc1ccccc1S2 [phenothiazine] | cause haloperidol-like phenotypes | –
6 | O=C(CCCN1CCC(O)(c2ccc(Br)cc2)CC1)c1ccc(F)cc1 [BROMPERIDOL] | cause haloperidol-like phenotypes | –
7 | O=C(CCCN1CC=C(n2c(=O)[nH]c3ccccc32)CC1)c1ccc(F)cc1 [DROPERIDOL] | cause haloperidol-like phenotypes | –
